Source: ChEMBL document CHEMBL4261566, “New application of tiplaxtinin as an effective FtsZ-targeting chemotype for an antimicrobial study” (2017)
In brackets after ≈: the same amount, converted by molar mass. Activity calls are given as the source filed them. No cut-off for these calls is given here.

Experiments:
Bacillus subtilis [1] = assay: Antibacterial activity against Bacillus subtilis 168 after 18 hrs by broth microdilution method; type: functional; settings: subsp. subtilis str. 168, 18 h
Staphylococcus aureus [2] = assay: Antibacterial activity against Staphylococcus aureus ATCC 29213 after 18 hrs by broth microdilution method; type: functional; settings: ATCC 29213, 18 h
Staphylococcus aureus [3] = assay: Antibacterial activity against Staphylococcus aureus ATCC 29247 after 18 hrs by broth microdilution method; type: functional; settings: ATCC 29247, 18 h
Staphylococcus aureus [4] = assay: Antibacterial activity against methicillin-resistant Staphylococcus aureus ATCC 33591 after 18 hrs by broth microdilution method; type: functional; settings: ATCC 33591, 18 h
Staphylococcus aureus [5] = assay: Antibacterial activity against methicillin-resistant Staphylococcus aureus ATCC 33592 after 18 hrs by broth microdilution method; type: functional; settings: ATCC 33592, 18 h
Staphylococcus aureus [6] = assay: Antibacterial activity against methicillin-resistant Staphylococcus aureus ATCC 43300 after 18 hrs by broth microdilution method; type: functional; settings: ATCC 43300, 18 h
Staphylococcus aureus [7] = assay: Antibacterial activity against methicillin-resistant Staphylococcus aureus ATCC BAA-41 after 18 hrs by broth microdilution method; type: functional; settings: ATCC BAA-41, 18 h
Staphylococcus aureus [8] = assay: Antibacterial activity against methicillin-resistant Staphylococcus aureus ATCC BAA-1717 after 18 hrs by broth microdilution method; type: functional; settings: ATCC BAA-1717, 18 h
Staphylococcus aureus [9] = assay: Antibacterial activity against methicillin-resistant Staphylococcus aureus ATCC BAA-1720 after 18 hrs by broth microdilution method; type: functional; settings: ATCC BAA-1720, 18 h
Staphylococcus aureus [10] = assay: Antibacterial activity against methicillin-resistant Staphylococcus aureus ATCC BAA-1747 after 18 hrs by broth microdilution method; type: functional; settings: ATCC BAA-1747, 18 h
Staphylococcus aureus [11] = assay: Antibacterial activity against methicillin-resistant Staphylococcus aureus USA300 417 after 18 hrs by broth microdilution method; type: functional; settings: USA300 417, 18 h
Staphylococcus aureus [12] = assay: Antibacterial activity against methicillin-resistant Staphylococcus aureus USA300 2690 after 18 hrs by broth microdilution method; type: functional; settings: USA300 2690, 18 h
[13] = tested on: Staphylococcus epidermidis; assay: Antibacterial activity against Staphylococcus epidermidis ATCC 12228 after 18 hrs by broth microdilution method; type: functional; settings: ATCC 12228, 18 h
Enterococcus faecalis = assay: Antibacterial activity against Enterococcus faecalis ATCC 29212 after 18 hrs by broth microdilution method; type: functional; settings: ATCC 29212, 18 h
Enterococcus faecium [14] = assay: Antibacterial activity against Enterococcus faecium ATCC 49624 after 18 hrs by broth microdilution method; type: functional; settings: ATCC 49624, 18 h
Enterococcus faecium [15] = assay: Antibacterial activity against vancomycin-resistant Enterococcus faecium ATCC 700221 after 18 hrs by broth microdilution method; type: functional; settings: ATCC 700221, 18 h
Escherichia coli = assay: Antibacterial activity against Escherichia coli ATCC 25922 after 18 hrs by broth microdilution method; type: functional; settings: ATCC 25922, 18 h
Pseudomonas aeruginosa = assay: Antibacterial activity against Pseudomonas aeruginosa ATCC BAA-2108 after 18 hrs by broth microdilution method; type: functional; settings: ATCC BAA-2108, 18 h
Klebsiella pneumoniae = assay: Antibacterial activity against Klebsiella pneumoniae ATCC BAA-1144 after 18 hrs by broth microdilution method; type: functional; settings: ATCC BAA-1144, 18 h
[16] = target: T1, Cell division protein FtsZ (Staphylococcus aureus) (UniProt P0A031); assay: Induction of recombinant Staphylococcus aureus FtsZ polymerization at 10 ug/ml by 90degree light scattering-based fluorescence spectrometric analysis
T1 sequence (whole entry): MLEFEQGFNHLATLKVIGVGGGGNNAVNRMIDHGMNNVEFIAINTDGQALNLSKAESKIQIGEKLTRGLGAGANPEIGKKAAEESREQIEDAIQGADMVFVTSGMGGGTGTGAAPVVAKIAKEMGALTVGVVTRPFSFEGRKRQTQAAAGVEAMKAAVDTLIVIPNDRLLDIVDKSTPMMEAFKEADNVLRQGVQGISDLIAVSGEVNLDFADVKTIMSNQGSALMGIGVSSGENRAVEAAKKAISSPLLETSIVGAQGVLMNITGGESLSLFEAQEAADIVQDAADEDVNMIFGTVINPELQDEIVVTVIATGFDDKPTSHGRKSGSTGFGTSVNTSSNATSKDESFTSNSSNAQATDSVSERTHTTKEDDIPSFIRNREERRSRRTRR
Method in brief: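 Recombinant S. aureus FtsZ cloned, overexpressed and purified. Polymerization followed over time by 90° light scattering in a thermostatically controlled fluorescence spectrometer, read as absorbance at 600 nm. Profiles recorded with and without compound. Methicillin served as the non-FtsZ-targeting control antibiotic.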

Staphylococcus aureus [17] = assay: Bactericidal activity against Staphylococcus aureus ATCC 29213 assessed as reduction in bacterial load at MIC to 4 times MIC after 24 hrs relative to control; type: functional
Method in brief: (§1)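 Time-kill assay: a growing culture (S. aureus ATCC 29213 or B. subtilis 168) was exposed at time zero to 1×, 2× and 4× the MIC. Viable cell numbers were followed over 24 h, and the log reduction in viable count was recorded.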

Bacillus subtilis [18] = assay: Bactericidal activity against Bacillus subtilis 168 assessed as reduction in bacterial load at MIC to 4 times MIC after 24 hrs relative to control; type: functional, subsp. subtilis str. 168; method in brief: as §1
[19] = target: T1, Cell division protein FtsZ (Staphylococcus aureus); assay: Induction of recombinant Staphylococcus aureus FtsZ polymerization by 90degree light scattering-based fluorescence spectrometric analysis
Method in brief: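 S. aureus FtsZ was cloned, overexpressed and purified. Polymerization was followed over time by 90° light scattering in a thermostatically controlled fluorescence spectrometer, […] change at 600 nm. Compound was tested at 2 to 8 μg mL–1 against a no-compound profile. Methicillin served as the non-FtsZ-targeting control antibiotic.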

[20] = target: T1, Cell division protein FtsZ (Staphylococcus aureus); assay: Induction of recombinant Staphylococcus aureus FtsZ polymerization assessed as increase in size of polymers at 4 ug/ml preincubated for 10 mins followed by GTP addition and measured after 15 mins by transmission electron microscopic method
[21] = target: T1, Cell division protein FtsZ (Staphylococcus aureus); assay: Induction of recombinant Staphylococcus aureus FtsZ polymerization assessed as increase in bundling of protein protofilaments at 4 ug/ml preincubated for 10 mins followed by GTP addition and measured after 15 mins by transmission electron microscopic method
[22] = target: T1, Cell division protein FtsZ (Staphylococcus aureus); assay: Inhibition of recombinant Staphylococcus aureus FtsZ GTPase activity preincubated for 10 mins followed by GTP addition and measured after 30 mins
Bacteria = assay: Induction of bacterial GFP-fused FtsZ polymerization expressed in Bacillus subtilis 168 assessed as misformation of Z-ring at 2 ug/ml after 4 hrs by fluorescence microscopic method
Method in brief: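 B. subtilis 168 carrying a GFP–FtsZ construct was treated with compound or with DMSO as control. Z-ring formation was then examined by fluorescence microscopy.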

[23] = target: T2, Cell division protein FtsZ (Bacillus subtilis (strain 168)) (UniProt P17865); assay: Inhibition of cell division function of FtsZ in Bacillus subtilis 168 assessed as increase in cell length at 2 ug/ml after 5 hrs by phase contrast light microscopic method; settings: Bacillus subtilis subsp. subtilis str. 168
T2 sequence (whole entry): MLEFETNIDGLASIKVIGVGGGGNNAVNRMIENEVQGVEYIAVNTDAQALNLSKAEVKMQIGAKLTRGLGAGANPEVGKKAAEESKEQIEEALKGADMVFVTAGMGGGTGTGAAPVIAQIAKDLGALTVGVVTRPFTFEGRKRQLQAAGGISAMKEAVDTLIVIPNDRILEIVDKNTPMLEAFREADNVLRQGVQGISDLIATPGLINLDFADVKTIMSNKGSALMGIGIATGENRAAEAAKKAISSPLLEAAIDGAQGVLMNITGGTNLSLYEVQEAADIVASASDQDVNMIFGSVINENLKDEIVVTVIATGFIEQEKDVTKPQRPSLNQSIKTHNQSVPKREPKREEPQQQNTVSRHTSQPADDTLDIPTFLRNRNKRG
Method in brief: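 B. subtilis 168 cells were grown with or without 2 μg mL–1 compound. Cell morphology, including filamentation, was then examined by microscopy.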

Row | Compound | MIC90 (Bacillus subtilis [1]) [µg/mL] | MIC90 (Staphylococcus aureus [2]) [µg/mL] | MIC90 (Staphylococcus aureus [3]) [µg/mL] | MIC90 (Staphylococcus aureus [4]) [µg/mL] | MIC90 (Staphylococcus aureus [5]) [µg/mL] | MIC90 (Staphylococcus aureus [6]) [µg/mL] | MIC90 (Staphylococcus aureus [7]) [µg/mL] | MIC90 (Staphylococcus aureus [8]) [µg/mL] | MIC90 (Staphylococcus aureus [9]) [µg/mL] | MIC90 (Staphylococcus aureus [10]) [µg/mL] | MIC90 (Staphylococcus aureus [11]) [µg/mL] | MIC90 (Staphylococcus aureus [12]) [µg/mL] | MIC90 [13] [µg/mL] | MIC90 (Enterococcus faecalis) [µg/mL] | MIC90 (Enterococcus faecium [14]) [µg/mL] | MIC90 (Enterococcus faecium [15]) [µg/mL] | MIC90 (Escherichia coli) [µg/mL] | MIC90 (Pseudomonas aeruginosa) [µg/mL] | MIC90 (Klebsiella pneumoniae) [µg/mL] | further results
1 | COc1cccc(OC)c1C(=O)N[C@@H]1C(=O)N2[C@@H]1SC(C)(C)[C@@H]2C(=O)O [METHICILLIN] | < 1 | < 1 | 6 (≈ 15.8 µM) | 1020 (≈ 2690 µM) | 512 (≈ 1350 µM) | 512 (≈ 1350 µM) | 1020 (≈ 2690 µM) | 512 (≈ 1350 µM) | 1020 (≈ 2690 µM) | 256 (≈ 673 µM) | 512 (≈ 1350 µM) | 256 (≈ 673 µM) | 0.75 (≈ 1.97 µM) | 0.75 (≈ 1.97 µM) | 1.5 (≈ 3.94 µM) | 1.5 (≈ 3.94 µM) | 3 (≈ 7.89 µM) | > 256 | > 256 | Activity [16]: inactive
2 | O=C(O)C(=O)c1cn(Cc2ccccc2)c2ccc(-c3ccc(OC(F)(F)F)cc3)cc12 [TIPLASININ] | 2 (≈ 4.55 µM) | 2 (≈ 4.55 µM) | 2 (≈ 4.55 µM) | 4 (≈ 9.1 µM) | 4 (≈ 9.1 µM) | 4 (≈ 9.1 µM) | 4 (≈ 9.1 µM) | 4 (≈ 9.1 µM) | 4 (≈ 9.1 µM) | 4 (≈ 9.1 µM) | 2 (≈ 4.55 µM) | 2 (≈ 4.55 µM) | 2 (≈ 4.55 µM) | 4 (≈ 9.1 µM) | 4 (≈ 9.1 µM) | 4 (≈ 9.1 µM) | > 48 | > 48 | > 48 | Activity (Staphylococcus aureus [17]): >3 deltalog10CFU/ml; Activity (Bacillus subtilis [18]): >3 deltalog10CFU/ml; Activity [19]: Dose-dependent effect; Activity [20]: Active; Activity [21]: Active; inhibition [22]: Dose-dependent effect; Activity (Bacteria): Active; inhibition [23]: Active
3 | CN[C@H](CC(C)C)C(=O)N[C@H]1C(=O)N[C@@H](CC(N)=O)C(=O)N[C@H]2C(=O)N[C@H]3C(=O)N[C@H](C(=O)N[C@H](C(=O)O)c4cc(O)cc(O)c4-c4cc3ccc4O)[C@H](O)c3ccc(c(Cl)c3)Oc3cc2cc(c3O[C@@H]2O[C@H](CO)[C@@H](O)[C@H](O)[C@H]2O[C@H]2C[C@](C)(N)[C@H](O)[C@H](C)O2)Oc2ccc(cc2Cl)[C@H]1O [VANCOMYCIN] |  |  |  |  |  |  |  |  |  |  |  |  |  |  |  | > 96 |  |  |  | 
